Assay outcomes deposited in PubChem by Broad Institute.
Cneo AK release = causes C. neoformans cell lysis; adenylate kinase release luminescence, 4 h; normalised: neutral wells 0, clomiphene wells 100; lysis activity, % at 15 µM; hit rate 0.2% among 360,000;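 active = mean lysis activity across replicates of at least 80%, whatever share of replicates individually reach that level; inactive = mean lysis activity below 80%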
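Assay system: log-phase C. neoformans yeast / Quantity: yeast cell density of 5 × 10^6 cells/mL / Medium: fresh YPD growth medium / Compound: single dose / Timing: static 4 h at 37 °C with compound, 1 h detection / Measured by: adenylate kinase release luminescence / Read-out: lysis from increased AK signal / Benchmarks: Clomiphene as positive lysis control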
PAX8 inh HTS = lowers PAX8-driven luciferase in RMG-I cells; RMG-I TPO-luciferase reporter, SteadyGlo, 24 h; inhibition, % at 12.6 µM; hit rate 1.2% among 360,000;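 active = mean replicate inhibition at least 60% with every replicate also reaching 60%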;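 also: luciferase light reporting Pax8 driven TPO promoter activity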
GSIS activator = primary screen for activators of insulin secretion dependent on glucose, INS-1E cells, GLuc reporter luminescence; AID 743287; activation, % at 16.6 µM; INS-1E GLuc reporter insulin secretion, 2-3 h; hit rate 0.61% among 370,000;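 active = lowest replicate activation of at least 40%, so every replicate reaches that level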
dFosB act = activators of mouse delta FosB homodimer | P13346 | purified delta FosB, TAMRA-CDK5 oligo fluorescence polarization; percent of positive-control signal above neutral wells | activation, % at 25 µM | hit rate 0.99% among 340,000;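 active = mean activation above about 17%, with every replicate also reaching it, limit read from the data, passing the limit was not always enough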
CDK5 inh = CDK5/p35 (human) kinase inhibition; Recombinant CDK5/p35, ADP-Glo luminescence, 60 min; inhibition, % at 10 µM; hit rate 0.01% among 330,000; AID 488839;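 active = highest replicate inhibition of at least 50% and at least 75% of replicates reaching 50%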
Target sequence (Q00535 whole entry, looked up): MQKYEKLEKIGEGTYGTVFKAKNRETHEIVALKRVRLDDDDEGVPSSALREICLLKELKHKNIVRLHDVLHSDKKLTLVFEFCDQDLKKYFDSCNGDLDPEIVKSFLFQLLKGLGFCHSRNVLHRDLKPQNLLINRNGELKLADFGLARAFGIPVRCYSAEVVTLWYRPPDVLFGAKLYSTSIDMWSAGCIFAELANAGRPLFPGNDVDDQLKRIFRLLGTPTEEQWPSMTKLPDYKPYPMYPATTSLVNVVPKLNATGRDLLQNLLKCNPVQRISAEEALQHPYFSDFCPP
Target sequence (Q15078 whole entry, looked up): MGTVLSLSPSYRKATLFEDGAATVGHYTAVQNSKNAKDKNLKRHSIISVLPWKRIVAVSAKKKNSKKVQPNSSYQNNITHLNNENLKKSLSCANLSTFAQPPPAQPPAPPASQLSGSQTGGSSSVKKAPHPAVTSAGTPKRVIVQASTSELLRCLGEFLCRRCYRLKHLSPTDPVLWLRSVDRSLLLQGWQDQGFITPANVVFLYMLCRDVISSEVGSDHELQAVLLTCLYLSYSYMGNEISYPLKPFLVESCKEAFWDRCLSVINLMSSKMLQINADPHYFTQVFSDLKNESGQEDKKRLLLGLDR
HIV Env fusion = inhibitors of HIV Env-mediated cell fusion | AID 651610 | inhibition, % at 12.3 µM | hit rate 1.1% among 360,000 | HeLa-JRFL Env/CEM21 cell fusion, luciferase;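 active = mean replicate inhibition score of at least 50 and every replicate individually at or above 50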
Hits are given with their value; n = inactive; x = not tested or not shown. Hits are enriched below; roughly 2.9% of the tested compounds scored in any of these assays.

SMILES	Cneo AK release	PAX8 inh HTS	GSIS activator	dFosB act	CDK5 inh	HIV Env fusion
COC(=O)[C@]12C[C@H](CC(=O)N3CCCCC3)C(=O)N(CCC3=CCCCC3)C1=C[C@H](C(C)(C)C)O[C@@H]2C	x	n	n	x	x	n
O=c1c(Cl)cc(Cl)nn1-c1ccccc1	x	87.8	n	n	n	n
COc1ccc(CNC(=O)C[C@@H]2C=C[C@H](NC(=O)Nc3ccc4c(c3)OCO4)[C@@H](CO)O2)cc1	n	n	n	x	x	n
CC(C)(C)OC(=O)NCCCC[C@H](NC(=O)c1nc[nH]c1C(=O)NCc1ccccc1)C(=O)OC(C)(C)C	n	n	x	n	n	n
O=C(C1CCOCC1)N1CC[C@@H]2[C@H]1c1cc(Br)ccc1N[C@@H]2CO	87	n	n	x	x	x
COCC(=O)NC[C@H]1N[C@H](CO)[C@H]1c1ccc(C2=CCCC2)cc1	97.2	n	n	x	x	x
CCC(=O)Nc1ccc2c(c1)OC[C@H](C)N(C(C)=O)C[C@@H](C)[C@H](OC)CN(C)C2=O	x	x	n	x	x	x
Cc1cccc(Nc2cc(C)c3c(O)cccc3n2)c1C	n	n	n	43	n	n
COC(=O)c1ccc(C2c3[nH]c4ccccc4c3C[C@H]3C(=O)N(C)CC(=O)N23)cc1 (some centres not stated)	n	n	n	n	n	n
O=C(Nc1ccccc1-c1nc2ccccc2[nH]1)c1ccc(N2C(=O)CCC2=O)cc1	x	n	n	n	n	n
O=S(=O)(/C=C/C=C/S(=O)(=O)c1ccccc1)c1ccccc1	x	117.1	n	n	n	n
Cn1c(Cl)cnc1C1CC(=O)c2cc(Cl)ccc2O1 (configuration not stated)	n	72.3	x	n	n	n
COc1ccc(CC(=O)OCN2C(=O)c3ccccc3C2=O)cc1	n	x	n	n	n	x
CCCN1[C@@H]2c3ccc(-c4ccccc4)c(=O)n3C[C@@H]2[C@@H](CO)[C@@H]1C(=O)N[C@H](C)c1ccccc1	n	x	n	x	x	x
CCS(=O)(=O)Nc1ccc(-c2cc(-c3ccccc3)c3cc(C)ccc3n2)cc1	x	n	109.5	n	x	n
Cc1ccc(NC(=O)c2nc[nH]c2C(=O)NCCCCNC(=O)c2[nH]cnc2C(=O)Nc2ccc(C)cc2)cc1	n	80	n	n	n	n
COc1ccc(/C=C/c2nc3ccccc3c(=O)o2)cc1	n	84	x	n	n	n
COc1ccc(C(=O)c2c3ccccc3[n+]([O-])n2CCCN)cc1	n	n	n	n	n	n
CCOc1ccc(CCNC(=O)c2cc3sccc3n2CC)cc1OCC	n	n	x	n	n	65
CCOC(=O)C1CCCN(Cc2nc(N)nc(Nc3ccc(Cl)cc3)n2)C1 (configuration not stated)	n	x	n	n	n	x
COc1ccc(Cl)cc1C(=O)NC(=S)Nc1ccccc1N1CCOCC1	n	n	n	n	n	n
COc1ccc(S(=O)(=O)Nc2ccc3c(c2)C(=O)N([C@@H](C)CO)C[C@@H](C)[C@@H](CN(C)Cc2ccc(C(F)(F)F)cc2)OCCCC[C@@H](C)O3)cc1	n	105	n	x	x	n
Cc1noc(C)c1NC(=O)Nc1ccc2c(c1)C(=O)N([C@H](C)CO)C[C@H](C)[C@H](CN(C)C)OCCCC[C@@H](C)O2	n	n	n	x	x	n
COc1cc2cnc(Cl)nc2cc1OC	n	n	61	n	n	n
CCN(CCCn1c(SCC#N)nc2ccccc2c1=O)c1ccccc1	n	x	x	n	n	62
SMILES	Cneo AK release	PAX8 inh HTS	GSIS activator	dFosB act	CDK5 inh	HIV Env fusion
Cc1noc(C)c1S(=O)(=O)Nc1cccc2c1O[C@H](CN(C)S(=O)(=O)c1c(C)noc1C)[C@H](C)CN([C@@H](C)CO)C2=O	x	n	n	x	x	x
CC(C)NC(=O)N1[C@H](CO)[C@H]2c3ccccc3N(C(=O)Nc3ccc(Cl)cc3)C[C@H]21	n	n	n	x	x	x
O=C(C[C@@H]1C=C[C@H](NS(=O)(=O)c2ccccc2)[C@@H](CO)O1)NCc1ccc(Cl)c(Cl)c1	n	n	n	x	x	n
C[C@@H]1CN([C@H](C)CO)C(=O)c2cc(NC(=O)Nc3ccc4c(c3)OCO4)ccc2O[C@H]1CN(C)C(=O)Nc1ccc(C(F)(F)F)cc1	n	65	n	x	x	n
O=C(CSc1ncccn1)N1CCN(S(=O)(=O)c2ccccc2)CC1	n	n	51	n	n	n
COc1ccc(/C=C/C(=O)c2cc(F)ccc2OC(=O)c2ccccc2C)cc1OC	n	91	n	n	n	n
COCC(=O)N1[C@H](CO)[C@H](c2ccccc2)[C@H]1CNC(=O)c1ccccn1	n	n	n	x	x	x
O=C(Nc1nc2ccccc2[nH]1)c1ccccc1O	x	n	n	n	n	n
Cc1ccc(-n2nnnc2-c2nc3ccccc3s2)cc1	x	n	n	n	n	n
Nc1ccc(S(=O)(=O)Nc2cnc3ccccc3n2)cc1	n	n	n	n	n	n
CCOC(=O)c1cc2c(=Cc3ccc(N(C)C)cc3)c3ccccc3n2[n+]1C	x	n	n	45.7	n	n
C[C@@H]1CN([C@H](C)CO)C(=O)c2cc(NS(=O)(=O)c3ccccc3)ccc2O[C@H]1CN(C)Cc1ccc(-c2ccccc2)cc1	n	n	n	x	x	n
CN(C)CCc1cc2c(c3c1ccc1ccccc13)OCO2	n	n	x	47	n	n
C[C@H](CO)N1C[C@H](C)[C@H](CN(C)C(=O)CCC(F)(F)F)OCCCC[C@H](C)Oc2ccc(NC(=O)c3ccncc3)cc2C1=O	n	n	n	x	x	n
CCOc1ccc(C(=O)c2cc([N+](=O)[O-])ccc2N2CCOCC2)cc1	x	91	n	n	n	n
C[C@@H]1CN([C@H](C)CO)S(=O)(=O)c2ccc(-c3cccc(F)c3)cc2O[C@H]1CN(C)C(=O)Nc1cc(F)ccc1F	n	x	n	x	x	n
CC(C)C[C@@]12C(=O)N(c3cccc(F)c3)C(=O)N1[C@H](c1ccc(Cl)cc1)[C@@H]1C(=O)N(C3CCCCC3)C(=O)[C@@H]12	n	n	x	n	n	95
Oc1ccc(CN2CCc3ccccc3C2)c2cccnc12	n	x	x	n	n	62
COc1ccc(CCC(=O)Nc2cccc(S(=O)(=O)N3CCCCCC3)c2)cc1OC	n	n	n	n	n	x
Cc1cc(Br)cn2c(Cc3cccc(F)c3)c(-c3ccco3)nc12	x	n	65.5	x	x	n
COc1ccc(C(C)=O)cc1COC(=O)CCC(=O)c1cccs1	n	n	44	n	n	n
Cc1cccc(S(=O)(=O)N2C[C@@H]3[C@H](c4ccccc42)[C@H](CO)N3C(=O)c2ccccc2)c1	n	n	n	x	x	x
C[n+]1ccc(/C=C/c2c[nH]c3ccc(F)cc23)cc1	n	70	n	n	n	59
C[C@H]1CN([C@@H](C)CO)S(=O)(=O)c2ccc(-c3ccc(C(=O)N(C)C)cc3)cc2O[C@H]1CN(C)C(=O)Nc1ccccc1F	n	n	n	x	x	n
COc1cccc(NC(=O)CSc2nc(C3CC3)nc3ccccc23)c1	n	n	n	n	n	n
CCN(CC)CCN(C(=O)CN1C(=O)c2ccccc2C1=O)c1nc2cc3c(cc2s1)OCO3	n	n	n	n	n	n
